Data from ChEMBL document CHEMBL2010803, “Novel NSAID 1-acyl-4-cycloalkyl/arylsemicarbazides and 1-acyl-5-benzyloxy/hydroxy carbamoylcarbazides as potential anticancer agents and antioxidants” (Eur J Med Chem, 2012).
The source made the active and inactive calls. The rule behind the calls is not given here.

Legend:
HaCaT = experiment: Cytostatic activity against human HaCaT cells after 72 hrs by MTT assay; type: ADME, cell-based
In short: (§1)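 Monolayers in DMEM with 10% FBS, 2 mM L-glutamine and penicillin/streptomycin, 37 °C, 5% CO2. Seeded at 1–3 × 10^4 cells/ml, then compound added in tenfold dilutions (10⁻⁸–10⁻⁴ M) for 72 h. MTT read at 570 nm; percent growth taken against time-zero and untreated controls. IC50 by linear regression; quadruplicate, at least two experiments.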

Glycine max = experiment: Inhibition of soybean LOX assessed as conversion of sodium linoleate to 13- hydroperoxylinoleic acid at 100 uM
[1] = system: Human immunodeficiency virus 1; experiment: Antiviral activity against HIV1 3B infected in human CEM cells assessed as inhibition of virus-induced CEM giant cell formation at 0.32 to 100 uM after 4 days; type: functional, organism-based; conditions: CCRF-CEM
In short: (§2)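 CEM cells (~3 × 10^5 cells/cm³) exposed to 100 CCID50/ml of virus and seeded into wells holding compound dilutions. Incubated 4 days at 37 °C, then giant cell formation examined microscopically.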

HeLa = experiment: Cytostatic activity against human HeLa cells after 3 days by coulter counter analysis; type: functional, cell-based; conditions: 72 h
In short: (§3)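 300,000–500,000 cells/ml mixed 1:1 with compound dilutions and incubated at 37 °C for 2 days (L1210) or 3 days (CEM, HeLa). Cell number counted with a Coulter counter; HeLa trypsinized before counting.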

[2] = system: Mammalian orthoreovirus 1; experiment: Antiviral activity against Reovirus-1 infected in african green monkey Vero cells assessed as inhibition of virus-induced cytopathic effect at 0.32 to 100 uM; type: functional, organism-based
In short: (§4)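 Confluent cell cultures were infected with 100 CCID50 of virus in the presence of test compound at 100, 40, 8, 1.6 and 0.32 μM. Cytopathic effect was scored once it was complete in untreated infected controls.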

Influenza A virus [3] = experiment: Antiviral activity against Influenza A virus H3N2 infected in MDCK cells assessed as inhibition of virus-induced cytopathic effect at 0.32 to 100 uM; type: functional, organism-based
In short: (§5)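 Confluent MDCK monolayers were infected in the presence of the compound at 100, 40, 8, 1.6 and 0.32 μM. Viral cytopathicity was scored once it was complete in untreated infected control cultures.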

Feline coronavirus = experiment: Antiviral activity against Feline coronavirus infected in feline CRFK cells assessed as inhibition of virus-induced cytopathic effect at 0.32 to 100 uM; type: functional, organism-based; in short: as §4
[4] = system: Respiratory syncytial virus; experiment: Antiviral activity against RSV infected in human cervix carcinoma cells assessed as inhibition of virus-induced cytopathic effect at 0.32 to 100 uM; type: functional, organism-based; in short: as §4
MCF7 = experiment: Cytostatic activity against human MCF7 cells after 72 hrs by MTT assay; type: functional, cell-based; conditions: MCF7, 72 h; in short: as §1
L1210 = experiment: Cytostatic activity against mouse L1210 cells after 2 days by coulter counter analysis; type: functional, cell-based; conditions: L1210, 48 h; in short: as §3
[5] = Antioxidant activity assessed as inhibition of AAPH-induced linoleic acid lipid peroxidation by measuring conjugated diene hydroperoxide level; type: functional; set-up: concentration or dose not given beside the values; conditions: dose or concentration not given here
In short: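 Linoleic acid sodium salt (10 μL of 16 mM) in 0.05 M phosphate buffer pH 7.4 at 37 °C. Oxidation started under air with 50 μL of 40 mM AAPH. Conjugated diene hydroperoxide formation followed as absorbance rise at 234 nm; control contains the same DMSO level. At least triplicate.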

Punta Toro virus = experiment: Antiviral activity against Punta Toro virus infected in african green monkey Vero cells assessed as inhibition of virus-induced cytopathic effect at 0.32 to 100 uM; type: functional, organism-based; in short: as §4
Human respirovirus 3 = experiment: Antiviral activity against Parainfluenza virus 3 infected in african green monkey Vero cells assessed as inhibition of virus-induced cytopathic effect at 0.32 to 100 uM; type: functional, organism-based; in short: as §4
Influenza B virus = experiment: Antiviral activity against Influenza B virus infected in MDCK cells assessed as inhibition of virus-induced cytopathic effect at 0.32 to 100 uM; type: functional, organism-based; in short: as §5
Felid alphaherpesvirus 1 = experiment: Antiviral activity against Feline herpesvirus infected in feline CRFK cells assessed as inhibition of virus-induced cytopathic effect at 0.32 to 100 uM; type: functional, organism-based; in short: as §4
[6] = system: Human immunodeficiency virus 2; experiment: Antiviral activity against HIV2 ROD infected in human CEM cells assessed as inhibition of virus-induced CEM giant cell formation at 0.32 to 100 uM after 4 days; type: functional, organism-based; conditions: ISOLATE ROD, CCRF-CEM; in short: as §2
Human alphaherpesvirus 2 = experiment: Antiviral activity against HSV2 G infected in human lung fibroblast assessed as inhibition of virus-induced cytopathic effect at 0.32 to 100 uM; type: functional, organism-based; conditions: strain G; in short: as §4
Vaccinia virus = experiment: Antiviral activity against Vaccinia virus infected in human lung fibroblast assessed as inhibition of virus-induced cytopathic effect at 0.32 to 100 uM; type: functional, organism-based; conditions: Orthopoxvirus vaccinia
[7] = system: Radical scavenging activity; experiment: Antioxidant activity assessed as DPPH free radical scavenging activity at 100 uM after 20 mins by spectrophotometric analysis; type: functional
In short: (§6)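 0.05 mM DPPH in absolute ethanol mixed with an equal volume of compound in DMSO (final 100 μM). Shaken and left 20 or 60 min, then absorbance read at 517 nm and percent activity calculated. Three replicates, averaged.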

CCRF-CEM = experiment: Cytostatic activity against human CEM cells after 3 days by coulter counter analysis; type: functional, cell-based; conditions: 72 h; in short: as §3
Coxsackievirus B4 [8] = experiment: Antiviral activity against Coxsackievirus B4 infected in african green monkey Vero cells assessed as inhibition of virus-induced cytopathic effect at 0.32 to 100 uM; type: functional, organism-based; in short: as §4
Human alphaherpesvirus 1 = experiment: Antiviral activity against HSV1 KOS infected in human lung fibroblast assessed as inhibition of virus-induced cytopathic effect at 0.32 to 100 uM; type: functional, organism-based; in short: as §4
[9] = system: Radical scavenging activity; experiment: Antioxidant activity assessed as DPPH free radical scavenging activity at 100 uM after 60 mins by spectrophotometric analysis; type: functional; in short: as §6
NCI-H460 = experiment: Cytostatic activity against human NCI-H460 cells after 72 hrs by MTT assay; type: functional, cell-based; conditions: NCI-H460, 72 h; in short: as §1
HCT-116 = experiment: Cytostatic activity against human HCT116 cells after 72 hrs by MTT assay; type: functional, cell-based; conditions: HCT-116, 72 h; in short: as §1
[10] = system: Vesicular stomatitis virus; experiment: Antiviral activity against VSV infected in human lung fibroblast assessed as inhibition of virus-induced cytopathic effect at 0.32 to 100 uM; type: functional, organism-based
Coxsackievirus B4 [11] = experiment: Antiviral activity against Coxsackievirus B4 infected in human cervix carcinoma cells assessed as inhibition of virus-induced cytopathic effect at 0.32 to 100 uM; type: functional, organism-based; in short: as §4
[12] = system: Vesicular stomatitis virus; experiment: Antiviral activity against Vesicular stomatitis virus infected in human cervix carcinoma cells assessed as inhibition of virus-induced cytopathic effect at 0.32 to 100 uM; type: functional, organism-based
In short: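 Confluent human cervix carcinoma (HeLa) cultures received 100 CCID50 of VSV together with the compound at 100, 40, 8, 1.6 or 0.32 μM. Cytopathicity was read at the point of full CPE in infected, untreated control wells.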

Influenza A virus [13] = experiment: Antiviral activity against Influenza A virus H1N1 infected in MDCK cells assessed as inhibition of virus-induced cytopathic effect at 0.32 to 100 uM; type: functional, organism-based; in short: as §5
Sindbis virus = experiment: Antiviral activity against Sindbis virus infected in african green monkey Vero cells assessed as inhibition of virus-induced cytopathic effect at 0.32 to 100 uM; type: functional, organism-based; in short: as §4

Compound: O=c1[nH]cc(F)c(=O)[nH]1 [FLUOROURACIL]
- IC50 (HaCaT): 0.3 µM

Compound: CC(C)Cc1ccc(C(C)C(=O)NN)cc1 (configuration not stated)
- inhibition (Glycine max): 8%
- inhibition [1]: inactive
- IC50 (HeLa): 129 µM
- inhibition [2]: inactive
- inhibition (Influenza A virus [3]): inactive
- inhibition (Feline coronavirus): inactive
- inhibition [4]: inactive
- IC50 (MCF7): > 100 µM
- IC50 (L1210): 170 µM
- inhibition [5]: 6%
- inhibition (Punta Toro virus): inactive
- inhibition (Human respirovirus 3): inactive
- inhibition (Influenza B virus): inactive
- inhibition (Felid alphaherpesvirus 1): inactive
- inhibition [6]: inactive
- inhibition (Human alphaherpesvirus 2): inactive
- inhibition (Vaccinia virus): inactive
- Activity [7]: inactive
- IC50 (CCRF-CEM): 147 µM
- inhibition (Coxsackievirus B4 [8]): inactive
- inhibition (Human alphaherpesvirus 1): inactive
- Activity [9]: 1%
- IC50 (NCI-H460): > 100 µM
- IC50 (HCT-116): > 100 µM
- inhibition [10]: inactive
- inhibition (Coxsackievirus B4 [11]): inactive
- inhibition [12]: inactive
- inhibition (Influenza A virus [13]): inactive
- inhibition (Sindbis virus): inactive

Compound: CC(C)Cc1ccc(C(C)C(=O)NNC(=O)NCCc2ccccc2)cc1 (configuration not stated)
- inhibition (Glycine max): inactive
- inhibition [1]: inactive
- IC50 (HeLa): ≥ 250 µM
- inhibition [2]: inactive
- inhibition (Influenza A virus [3]): inactive
- inhibition (Feline coronavirus): inactive
- inhibition [4]: inactive
- IC50 (MCF7): 23 µM
- IC50 (L1210): 180 µM
- inhibition [5]: 33%
- inhibition (Punta Toro virus): inactive
- inhibition (Human respirovirus 3): inactive
- inhibition (Influenza B virus): inactive
- inhibition (Felid alphaherpesvirus 1): inactive
- inhibition [6]: inactive
- inhibition (Human alphaherpesvirus 2): inactive
- inhibition (Vaccinia virus): inactive
- Activity [7]: inactive
- IC50 (CCRF-CEM): 148 µM
- inhibition (Coxsackievirus B4 [8]): inactive
- inhibition (Human alphaherpesvirus 1): inactive
- Activity [9]: inactive
- IC50 (NCI-H460): 51 µM
- IC50 (HCT-116): 26 µM
- inhibition [10]: inactive
- inhibition (Coxsackievirus B4 [11]): inactive
- inhibition [12]: inactive
- inhibition (Influenza A virus [13]): inactive
- inhibition (Sindbis virus): inactive

Compound: CC(C)Cc1ccc(C(C)C(=O)NNC(=O)NNC(=O)NO)cc1 (configuration not stated)
- inhibition (Glycine max): inactive
- inhibition [1]: inactive
- IC50 (HeLa): > 250 µM
- inhibition [2]: inactive
- inhibition (Influenza A virus [3]): inactive
- inhibition (Feline coronavirus): inactive
- inhibition [4]: inactive
- IC50 (MCF7): > 100 µM
- IC50 (L1210): > 250 µM
- inhibition [5]: 15%
- inhibition (Punta Toro virus): inactive
- inhibition (Human respirovirus 3): inactive
- inhibition (Influenza B virus): inactive
- inhibition (Felid alphaherpesvirus 1): inactive
- inhibition [6]: inactive
- inhibition (Human alphaherpesvirus 2): inactive
- inhibition (Vaccinia virus): inactive
- Activity [7]: 24%
- IC50 (CCRF-CEM): > 250 µM
- inhibition (Coxsackievirus B4 [8]): inactive
- inhibition (Human alphaherpesvirus 1): inactive
- Activity [9]: 46%
- IC50 (NCI-H460): > 100 µM
- IC50 (HCT-116): > 100 µM
- inhibition [10]: inactive
- inhibition (Coxsackievirus B4 [11]): inactive
- inhibition [12]: inactive
- inhibition (Influenza A virus [13]): inactive
- inhibition (Sindbis virus): inactive

Compound: CC(C(=O)NNC(=O)NO)c1cccc(Cc2ccccc2)c1 (configuration not stated)
- inhibition (Glycine max): 8%
- inhibition [1]: inactive
- IC50 (HeLa): 176 µM
- inhibition [2]: inactive
- inhibition (Influenza A virus [3]): inactive
- inhibition (Feline coronavirus): inactive
- inhibition [4]: inactive
- IC50 (MCF7): > 100 µM
- IC50 (L1210): 113 µM
- inhibition [5]: 8%
- inhibition (Punta Toro virus): inactive
- inhibition (Human respirovirus 3): inactive
- inhibition (Influenza B virus): inactive
- inhibition (Felid alphaherpesvirus 1): inactive
- inhibition [6]: inactive
- inhibition (Human alphaherpesvirus 2): inactive
- inhibition (Vaccinia virus): inactive
- Activity [7]: 36%
- IC50 (CCRF-CEM): 155 µM
- inhibition (Coxsackievirus B4 [8]): inactive
- inhibition (Human alphaherpesvirus 1): inactive
- Activity [9]: 59%
- IC50 (NCI-H460): > 100 µM
- IC50 (HCT-116): > 100 µM
- inhibition [10]: inactive
- inhibition (Coxsackievirus B4 [11]): inactive
- inhibition [12]: inactive
- inhibition (Influenza A virus [13]): inactive
- inhibition (Sindbis virus): inactive
